Data reported in PubChem BioAssay AID504826 (Southern Research Specialized Biocontainment Screening …, 2011).

System: HEp-2 viability, luminescence (CellTiter-Glo)
Assay: viability of uninfected HEp-2 host cells – cell-based, synthesized compounds, set 9, cytotoxicity control for RSV antiviral project, dose response (AID 504826)
Outline: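 Test system: uninfected HEp-2 human cells, ATP-based viability; Measure: % viability and fitted CC50; Signal: CellTiter-Glo ATP luminescence; Timing: compound exposure six days at 37 °C, 5% CO2.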

`COCCCNC(=O)c1ccc(Cn2c(=O)c3ccccc3n(Cc3ccc([N+](=O)[O-])cc3)c2=O)cc1` gave a CC50 of 115 µM.
`COCCCNC(=O)c1ccc(Cn2c(=O)c3ccccc3n(Cc3ccc(C(F)(F)F)cc3)c2=O)cc1` showed a CC50 of 95.7 µM.
Work on `COCCCNC(=O)c1ccc(Cn2c(=O)c3ccccc3n(Cc3ccc(C)c(C(F)(F)F)c3)c2=O)cc1` yielded a CC50 of 75.2 µM.
`COCCCNC(=O)c1ccc(Cn2c(=O)c3ccccc3n(Cc3ccc(OC)cc3)c2=O)cc1` was tested, and the CC50 was 121 µM.
`COCCCNC(=O)c1ccc(Cn2c(=O)c3ccccc3n(Cc3ccc(Br)cc3)c2=O)cc1` showed a CC50 of 126 µM.
`Cc1ccc(C)c(NC(=O)[C@@H]2CCCN2S(=O)(=O)c2cccc3cccnc23)c1` was tested, and the CC50 was 25 µM.
Compound `COc1ccccc1CNC(=O)C1CCN(S(=O)(=O)c2cccc3nonc23)CC1` has a CC50 of 146 µM.
